Non-standard residues stand in square brackets, D forms with d. Nap = naphthalene (naphthaline) capping group; Lys(Me3) = C[N+](C)(C)CCCC[C@H](N)C(=O)O; Ada = adamantane cap
Experiments:
[1] = test system: C-LytA (C-terminal moiety of the pneumococcal cell-wall amidase LytA); assay: Isothermal titration calorimetry; format: binding, Streptococcus pneumoniae; conditions: ITC; in words, as compared to Fmoc-K' itself
Summary of the method: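 Recombinant C-LytA was expressed in E. coli BL21(DE3), induced with 0.3 mM IPTG at 16°C for 16–18 h, purified on Q Sepharose, eluted with 2% choline, and dialysed into PBS to remove choline. It was a dimer by gel filtration and ultracentrifugation. ITC was run in PBS at 16°C with ligand at pH 7.4, both solutions degassed by centrifugation. Ligand was titrated into the protein cell (0.4 μL, then 19 × 2 μL injections, 120 s apart, stirred at 1000 rpm). Ka came from a one- or two-site binding fit.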

[2] = Transmission electron microscopy; format: physicochemical; conditions: TEM, PBS; for morphology after self-assembly: pH = 7.4, above CMC, samples prepared at 25°C, uranyl acetate stain
Summary of the method: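 Samples were prepared in PBS at 25°C and applied to carbon-coated copper grids. Excess liquid was blotted with filter paper, and samples were negatively stained with uranyl acetate. Grids were dried overnight in a desiccator and imaged at 200 kV.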

[3] = pH = 7.4, 1.25 mmol/L, 1.08 wt% (Figure 2 legend)

| Substance | association constant (Ka) with C-LytA compared to Fmoc-K' [1] | average diameter of nanoparticles ([2]; pH = 7.4, 1.09 wt%) | morphology after self-assembly [2] | length of nanofibers [2, 3] | width of nanofibers [2, 3] |
| --- | --- | --- | --- | --- | --- |
| AdaGFFYKKK'-NH2 (Ada-GFFYKK[Lys(Me3)]-NH2) [Compound 1] | far higher association constant | around 153 nm | nanoparticle morphology |  |  |
| NapGFFYKKK'-NH2 (Nap-GFFYKK[Lys(Me3)]-NH2) [Compound 2] | far higher association constant |  | uniform nanofibers | several microns | around 75 nm |

From paper PMC4197414 (Scientific Reports, 2014)
